The record followed here is ChEMBL document CHEMBL1141501, “Identification of a potent new chemotype for the selective inhibition of PDE4” (Bioorg Med Chem Lett, 2008).

Each structure is given as a SMILES string. pIC50: −log10 of the molar value. Activity calls are given as the source filed them. No cut-off for these calls is given here.

For orientation: pIC50 means −log10 of the IC50, conventionally taken in molar units.

Chain of 3',5'-cyclic-AMP phosphodiesterase 7B (Homo sapiens) (Q9NP56 whole entry): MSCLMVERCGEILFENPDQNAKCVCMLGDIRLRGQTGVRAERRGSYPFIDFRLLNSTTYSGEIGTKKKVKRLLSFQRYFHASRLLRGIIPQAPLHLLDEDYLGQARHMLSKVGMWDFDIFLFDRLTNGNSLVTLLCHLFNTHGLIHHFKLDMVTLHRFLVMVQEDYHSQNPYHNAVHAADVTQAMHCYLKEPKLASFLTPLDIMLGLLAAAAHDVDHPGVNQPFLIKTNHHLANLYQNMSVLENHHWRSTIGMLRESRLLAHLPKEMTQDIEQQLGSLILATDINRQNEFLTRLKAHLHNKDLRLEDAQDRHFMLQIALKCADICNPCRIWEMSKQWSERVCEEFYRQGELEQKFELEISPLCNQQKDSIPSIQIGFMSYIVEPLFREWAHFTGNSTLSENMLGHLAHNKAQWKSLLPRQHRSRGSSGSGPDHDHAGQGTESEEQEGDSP
Chain of High affinity 3',5'-cyclic-AMP phosphodiesterase 7A (Homo sapiens) (Q13946 whole entry): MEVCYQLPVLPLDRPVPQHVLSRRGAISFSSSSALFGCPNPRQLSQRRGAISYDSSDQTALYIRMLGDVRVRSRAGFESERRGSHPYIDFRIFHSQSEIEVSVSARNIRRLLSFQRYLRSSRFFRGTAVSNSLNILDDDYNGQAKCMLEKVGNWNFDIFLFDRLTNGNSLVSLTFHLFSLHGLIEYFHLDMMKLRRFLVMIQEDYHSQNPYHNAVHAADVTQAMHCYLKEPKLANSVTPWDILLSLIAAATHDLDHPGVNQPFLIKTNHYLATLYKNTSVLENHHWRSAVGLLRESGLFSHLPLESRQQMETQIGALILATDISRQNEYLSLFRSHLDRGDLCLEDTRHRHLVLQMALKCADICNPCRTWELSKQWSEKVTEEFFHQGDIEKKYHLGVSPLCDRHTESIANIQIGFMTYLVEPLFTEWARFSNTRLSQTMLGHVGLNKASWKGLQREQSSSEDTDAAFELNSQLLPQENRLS
Chain of Dual specificity calcium/calmodulin-dependent 3',5'-cyclic nucleotide phosphodiesterase 1A (P54750 whole entry): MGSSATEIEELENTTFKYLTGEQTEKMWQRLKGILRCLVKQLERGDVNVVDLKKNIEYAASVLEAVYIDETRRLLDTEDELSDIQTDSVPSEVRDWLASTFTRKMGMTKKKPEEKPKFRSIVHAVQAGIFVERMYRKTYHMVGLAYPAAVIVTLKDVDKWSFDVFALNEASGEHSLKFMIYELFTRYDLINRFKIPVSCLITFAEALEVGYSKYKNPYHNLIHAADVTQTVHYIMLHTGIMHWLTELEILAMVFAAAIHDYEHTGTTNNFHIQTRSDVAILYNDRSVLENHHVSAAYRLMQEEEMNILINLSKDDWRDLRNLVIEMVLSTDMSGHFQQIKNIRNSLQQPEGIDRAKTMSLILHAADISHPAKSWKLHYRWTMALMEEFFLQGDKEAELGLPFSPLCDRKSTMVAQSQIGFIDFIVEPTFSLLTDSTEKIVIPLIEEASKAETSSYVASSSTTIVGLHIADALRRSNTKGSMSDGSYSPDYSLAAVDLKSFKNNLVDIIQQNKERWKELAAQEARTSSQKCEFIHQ
Chain of Dual specificity calcium/calmodulin-dependent 3',5'-cyclic nucleotide phosphodiesterase 1B (Q01064 whole entry): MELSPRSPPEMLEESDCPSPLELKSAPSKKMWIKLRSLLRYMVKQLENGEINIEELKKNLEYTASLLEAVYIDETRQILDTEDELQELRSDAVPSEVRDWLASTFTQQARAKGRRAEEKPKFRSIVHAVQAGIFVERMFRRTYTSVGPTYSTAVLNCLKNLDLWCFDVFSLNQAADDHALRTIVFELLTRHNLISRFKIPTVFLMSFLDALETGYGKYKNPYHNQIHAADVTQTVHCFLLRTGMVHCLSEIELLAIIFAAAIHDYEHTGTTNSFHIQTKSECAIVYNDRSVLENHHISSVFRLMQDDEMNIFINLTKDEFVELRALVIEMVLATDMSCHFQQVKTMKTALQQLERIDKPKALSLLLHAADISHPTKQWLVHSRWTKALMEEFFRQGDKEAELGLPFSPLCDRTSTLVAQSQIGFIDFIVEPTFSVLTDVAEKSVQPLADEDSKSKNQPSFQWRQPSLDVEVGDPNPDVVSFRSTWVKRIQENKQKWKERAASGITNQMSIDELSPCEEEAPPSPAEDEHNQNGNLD

The first test concerns the target Dual 3',5'-cyclic-AMP and -GMP phosphodiesterase 11A (Homo sapiens, UniProt Q9HCR9).
As to `COc1ccc(C2=Nn3c(nnc3-c3ccccc3OC)SC2)cc1OC`, the negative logarithm of the IC50 (pIC50) is below 4.30.

In the next test the target is High affinity cGMP-specific 3',5'-cyclic phosphodiesterase 9A (Homo sapiens) (UniProt O76083). The test can be described thus: Inhibition of PDE9A.
Chain of High affinity cGMP-specific 3',5'-cyclic phosphodiesterase 9A (Homo sapiens) (O76083 whole entry): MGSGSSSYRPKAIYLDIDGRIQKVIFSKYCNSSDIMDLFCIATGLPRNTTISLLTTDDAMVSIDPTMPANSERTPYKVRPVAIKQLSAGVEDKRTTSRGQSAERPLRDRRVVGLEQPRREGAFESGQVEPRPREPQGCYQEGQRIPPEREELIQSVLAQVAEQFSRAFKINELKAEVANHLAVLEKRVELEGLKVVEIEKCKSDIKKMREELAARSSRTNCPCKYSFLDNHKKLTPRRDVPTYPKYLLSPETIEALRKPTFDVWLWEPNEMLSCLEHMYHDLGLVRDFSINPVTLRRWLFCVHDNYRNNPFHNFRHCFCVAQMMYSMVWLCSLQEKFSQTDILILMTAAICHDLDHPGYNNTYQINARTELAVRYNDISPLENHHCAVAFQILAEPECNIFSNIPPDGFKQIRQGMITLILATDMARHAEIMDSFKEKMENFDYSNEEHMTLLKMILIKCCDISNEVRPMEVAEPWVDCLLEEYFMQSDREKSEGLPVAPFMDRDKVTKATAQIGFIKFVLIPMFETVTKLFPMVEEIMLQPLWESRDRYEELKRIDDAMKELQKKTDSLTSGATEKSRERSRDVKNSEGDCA
Turning to `COc1ccc(C2=Nn3c(nnc3-c3ccccc3OC)SC2)cc1OC`, the outcome was inactive.

Regarding `COc1ccc(C2CNC(=O)C2)cc1OC1CCCC1` (configuration not stated) [ROLIPRAM], the result was inactive.

A further test concerns the target Dual specificity calcium/calmodulin-dependent 3',5'-cyclic nucleotide phosphodiesterase 1B (Homo sapiens, UniProt Q01064). The test can be described thus: Inhibition of PDE1B.
Turning to `COc1ccc(C2=Nn3c(nnc3-c3ccccc3OC)SC2)cc1OC`, the pIC50 was below 4.30.

On to `COc1ccc(C2CNC(=O)C2)cc1OC1CCCC1` (configuration not stated) [ROLIPRAM], for which the result was inactive.

A further test concerns the target Phosphodiesterase 4 (Homo sapiens, UniProt P27815+Q08499+Q07343+Q08493). The test can be described thus: Inhibition of human PDE4A1A by IMAP technology. In kind it is protein assay. The method, boiled down:
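Human PDE4A1A at 0.05 ng/μl final, in 10 mM Tris pH 7.2 with 0.1% BSA, 10 mM MgCl2, 1 mM DTT and 0.05% NaN3. Compound pin-transferred, then 5 min at RT before adding 100 nM cAMP (final). After 40 min at RT, IMAP binding reagent was added and incubated 1–4 h at RT.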
Turning to `COc1cccc(C2=Nn3c(nnc3-c3cc(OC)ccc3OC)SC2)c1`, the negative-log IC50 (pIC50) was 5.10. Same read-out and setting: the same measure for `COc1ccc(C2=Nn3c(nnc3-c3ccc(OC)cc3OC)SC2)cc1`: below 4.70; for `COc1cccc(C2=Nn3c(nnc3-c3ccc(OC)cc3OC)SC2)c1`: 4.87; for `COc1ccc(OC)c(-c2nnc3n2N=C(c2ccccc2OC)CS3)c1`: 4.71.

In the case of `COc1ccc(C2=Nn3c(nnc3-c3ccc(OC)cc3)SC2)cc1`, the pIC50 was 5.08. Regarding `COc1ccc(OC)c(C2=Nn3c(nnc3-c3ccccc3C)SC2)c1`, the pIC50 is 5.20.

Molecule `COc1ccc(-c2nnc3n2N=C(c2ccccc2OC)CS3)cc1` gave a pIC50 of 4.85. `COc1cccc(-c2nnc3n2N=C(c2ccc(OC)cc2OC)CS3)c1`: the negative logarithm of the IC50 (pIC50) is 4.85. `COc1ccc(C2=Nn3c(nnc3-c3ccccc3OC)SC2)cc1`: the negative logarithm of the IC50 (pIC50) was below 4.70. `COc1ccc(-c2nnc3n2N=C(c2ccccc2OC)CS3)c(OC)c1` had a negative-log IC50 (pIC50) of 4.71. On the same count and under the same terms, the same measure for `COc1ccc(C2=Nn3c(nnc3-c3ccc(OC)c(OC)c3)SC2)cc1`: 5.12; for `COc1cc(OC)cc(-c2nnc3n2N=C(c2ccc(OC)cc2OC)CS3)c1`: below 4.70. Molecule `CCOc1ccccc1-c1nnc2n1N=C(c1ccccc1OC)CS2` showed a pIC50 below 4.70. Same read-out and setting: the same measure for `CCOc1ccccc1-c1nnc2n1N=C(c1cccc(OC)c1)CS2`: 4.95; for `CCOc1ccccc1-c1nnc2n1N=C(c1c(OC)cccc1OC)CS2`: below 4.70; for `COc1cccc(C2=Nn3c(nnc3-c3ccc(OC)c(OC)c3)SC2)c1`: 5.05.

As to `COc1ccc(-c2nnc3n2N=C(c2ccc(OC)c(OC)c2)CS3)cc1`, the pIC50 is 7.05. Still for that read-out and setting: for `CCOc1ccccc1-c1nnc2n1N=C(c1cc(OC)ccc1OC)CS2` the value was 4.87; for `COc1ccc(-c2nnc3n2N=C(c2ccccc2OC)CS3)cc1OC`, 5.05; for `COc1ccc(-c2nnc3n2N=C(c2cc(OC)ccc2OC)CS3)cc1`, 5.00. Same read-out and setting: for `COc1ccccc1C1=Nn2c(nnc2-c2cccc(OC)c2OC)SC1` the value was below 4.70.

In turn, `COc1cccc(-c2nnc3n2N=C(c2c(OC)cccc2OC)CS3)c1OC` had a pIC50 below 4.70. Still for that read-out and setting: the same measure for `CCOc1ccccc1-c1nnc2n1N=C(c1ccc(OC)cc1OC)CS2`: below 4.70; for `COc1cccc(C2=Nn3c(nnc3-c3cccc(OC)c3OC)SC2)c1`: below 4.70. The same measure, in the same setting: for `COc1ccc(C2=Nn3c(nnc3-c3ccccc3OC)SC2)c(OC)c1` the value was 4.82; for `COc1ccc(C2=Nn3c(nnc3-c3ccccc3C)SC2)c(OC)c1`, below 4.70; for `COc1ccc(C2=Nn3c(nnc3-c3ccc(OC)c(OC)c3)SC2)c(OC)c1`, 5.17.

Regarding `COc1cccc(OC)c1C1=Nn2c(nnc2-c2ccccc2O)SC1`, the pIC50 is below 4.70.

In turn, `COc1cccc(-c2nnc3n2N=C(c2c(OC)cccc2OC)CS3)c1` showed a pIC50 below 4.70.

Turning to `CCOc1ccccc1-c1nnc2n1N=C(c1ccc(OC)cc1)CS2`, the negative logarithm of the IC50 (pIC50) is 5.35. On the same count and under the same terms, for `COc1ccc(-c2nnc3n2N=C(c2c(OC)cccc2OC)CS3)c(OC)c1` the value was below 4.70; for `COc1cccc(OC)c1C1=Nn2c(nnc2-c2ccccc2C)SC1`, 4.85. The same measure, in the same setting: for `COc1ccc(OC)c(C2=Nn3c(nnc3-c3ccc(OC)c(OC)c3)SC2)c1` the value was 5.16; for `COc1ccc(OC)c(C2=Nn3c(nnc3-c3cc(OC)ccc3OC)SC2)c1`, 4.92; for `COc1ccc(-c2nnc3n2N=C(c2cc(OC)ccc2OC)CS3)c(OC)c1`, 5.28. On the same count and under the same terms, for `COc1ccc(-c2nnc3n2N=C(c2ccc(OC)c(OC)c2)CS3)c(OC)c1` the value was 7.10; for `COc1cc(OC)cc(-c2nnc3n2N=C(c2ccccc2OC)CS3)c1`, 4.87. Take `COc1cccc(-c2nnc3n2N=C(c2ccc(OC)c(OC)c2)CS3)c1`: the pIC50 is 6.90. `COc1ccc(OC)c(-c2nnc3n2N=C(c2c(OC)cccc2OC)CS3)c1` gave a pIC50 below 4.70. Still for that read-out and setting: the same measure for `COc1ccc(C2=Nn3c(nnc3-c3cc(OC)cc(OC)c3)SC2)cc1`: 5.02; for `COc1ccc(-c2nnc3n2N=C(c2c(OC)cccc2OC)CS3)cc1`: 4.71. As for `COc1ccc(C2=Nn3c(nnc3-c3cc(OC)ccc3OC)SC2)c(OC)c1`, the negative-log IC50 (pIC50) is 5.12.

Consider `COc1ccc(C2=Nn3c(nnc3-c3ccc(OC)cc3OC)SC2)c(OC)c1`, for which the pIC50 is below 4.70. Still for that read-out and setting: the same measure for `COc1ccc(-c2nnc3n2N=C(c2ccc(OC)cc2OC)CS3)cc1`: 4.87; for `COc1ccc(C2=Nn3c(nnc3-c3cccc(OC)c3)SC2)cc1`: 4.90; for `COc1ccc(-c2nnc3n2N=C(c2cccc(OC)c2)CS3)cc1`: 5.08. Still for that read-out and setting: the same measure for `COc1cccc(C2=Nn3c(nnc3-c3ccccc3O)SC2)c1`: 4.85; for `COc1cccc(C2=Nn3c(nnc3-c3cc(OC)cc(OC)c3)SC2)c1`: 4.87. Same read-out and setting: the same measure for `COc1cc(OC)cc(-c2nnc3n2N=C(c2c(OC)cccc2OC)CS3)c1`: 4.71. As for `COc1ccc(C2=Nn3c(nnc3-c3cccc(OC)c3OC)SC2)cc1`, the pIC50 is below 4.70. Same read-out and setting: for `COc1ccc(OC)c(C2=Nn3c(nnc3-c3ccccc3O)SC2)c1` the value was below 4.70; for `COc1cccc(-c2nnc3n2N=C(c2cc(OC)ccc2OC)CS3)c1`, 4.90. For `COc1cc(OC)cc(-c2nnc3n2N=C(c2ccc(OC)c(OC)c2)CS3)c1`, the pIC50 is 7.30. Take `COc1ccc(C2=Nn3c(nnc3-c3cccc(OC)c3OC)SC2)c(OC)c1`: the pIC50 was below 4.70. Regarding `COc1ccc(C2=Nn3c(nnc3-c3cc(OC)ccc3OC)SC2)cc1`, the pIC50 is 5.77. Still for that read-out and setting: the same measure for `COc1ccc(-c2nnc3n2N=C(c2c(OC)cccc2OC)CS3)cc1OC`: 4.85; for `COc1ccccc1C1=Nn2c(nnc2-c2ccccc2O)SC1`: below 4.70; for `COc1ccc(C2=Nn3c(nnc3-c3ccccc3O)SC2)cc1`: 5.08. Still for that read-out and setting: for `COc1cc(OC)cc(-c2nnc3n2N=C(c2cc(OC)ccc2OC)CS3)c1` the value was 4.90. On the same count and under the same terms, the same measure for `COc1ccc(C2=Nn3c(nnc3-c3ccccc3O)SC2)c(OC)c1`: below 4.70; for `COc1cccc(C2=Nn3c(nnc3-c3ccccc3OC)SC2)c1`: 4.92; for `COc1ccc(C2=Nn3c(nnc3-c3ccccc3C)SC2)cc1`: 4.90.

For `COc1ccccc1C1=Nn2c(nnc2-c2ccccc2C)SC1`, the pIC50 was 4.85.

With `COc1cccc(-c2nnc3n2N=C(c2ccccc2OC)CS3)c1`, the pIC50 is 4.87. Same read-out and setting: the same measure for `COc1cccc(C2=Nn3c(nnc3-c3ccccc3C)SC2)c1`: 5.49.

`COc1ccc(OC)c(C2=Nn3c(nnc3-c3ccccc3OC)SC2)c1` gave a pIC50 of 5.05.

`COc1ccccc1C1=Nn2c(nnc2-c2ccccc2OC)SC1` had a pIC50 of 4.70.

In the case of `COc1ccccc1-c1nnc2n1N=C(c1c(OC)cccc1OC)CS2`, the pIC50 was below 4.70. As for `COc1cccc(C2=Nn3c(nnc3-c3cccc(OC)c3)SC2)c1`, the pIC50 is 4.90.

In turn, `COc1ccc(OC)c(C2=Nn3c(nnc3-c3cccc(OC)c3OC)SC2)c1` had a pIC50 of 4.92. Same read-out and setting: the same measure for `COc1ccc(C2=Nn3c(nnc3-c3ccc(OC)c(OC)c3)SC2)cc1OC`: 6.75.

The target of another test is cGMP-inhibited 3',5'-cyclic phosphodiesterase 3A (Homo sapiens, UniProt Q14432). Description: Inhibition of PDE3A.
Chain of cGMP-inhibited 3',5'-cyclic phosphodiesterase 3A (Q14432 whole entry): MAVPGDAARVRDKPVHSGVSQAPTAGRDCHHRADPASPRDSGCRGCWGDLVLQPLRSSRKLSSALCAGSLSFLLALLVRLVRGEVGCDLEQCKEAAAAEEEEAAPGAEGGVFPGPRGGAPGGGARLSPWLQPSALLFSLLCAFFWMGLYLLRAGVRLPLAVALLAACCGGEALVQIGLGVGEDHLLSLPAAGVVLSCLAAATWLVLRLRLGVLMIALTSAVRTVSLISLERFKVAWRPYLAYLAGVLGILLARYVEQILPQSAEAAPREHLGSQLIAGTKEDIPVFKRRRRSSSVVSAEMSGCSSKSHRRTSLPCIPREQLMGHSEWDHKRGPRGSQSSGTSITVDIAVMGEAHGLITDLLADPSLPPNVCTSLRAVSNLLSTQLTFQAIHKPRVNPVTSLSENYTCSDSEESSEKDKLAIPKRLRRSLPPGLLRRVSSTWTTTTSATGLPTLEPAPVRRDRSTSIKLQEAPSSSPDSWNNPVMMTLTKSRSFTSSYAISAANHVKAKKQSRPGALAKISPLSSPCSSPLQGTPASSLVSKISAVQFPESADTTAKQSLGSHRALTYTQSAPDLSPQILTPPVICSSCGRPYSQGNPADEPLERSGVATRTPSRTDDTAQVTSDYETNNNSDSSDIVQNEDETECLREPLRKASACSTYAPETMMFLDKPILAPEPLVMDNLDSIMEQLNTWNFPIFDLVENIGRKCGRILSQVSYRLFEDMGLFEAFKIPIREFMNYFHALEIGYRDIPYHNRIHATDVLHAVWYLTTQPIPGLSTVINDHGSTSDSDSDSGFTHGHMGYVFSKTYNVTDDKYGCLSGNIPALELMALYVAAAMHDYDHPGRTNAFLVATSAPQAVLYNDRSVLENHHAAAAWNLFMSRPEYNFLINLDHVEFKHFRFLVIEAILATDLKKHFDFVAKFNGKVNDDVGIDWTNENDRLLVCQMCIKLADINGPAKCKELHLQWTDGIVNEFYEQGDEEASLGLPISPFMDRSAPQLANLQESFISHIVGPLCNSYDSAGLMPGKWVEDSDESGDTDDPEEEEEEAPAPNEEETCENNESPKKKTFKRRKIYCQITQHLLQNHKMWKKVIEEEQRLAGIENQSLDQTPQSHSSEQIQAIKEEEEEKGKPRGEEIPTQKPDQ
`COc1ccc(C2=Nn3c(nnc3-c3ccccc3OC)SC2)cc1OC` showed a pIC50 below 4.30.

For the molecule `COc1ccc(C2CNC(=O)C2)cc1OC1CCCC1` (configuration not stated) [ROLIPRAM], the result was inactive.

In a further test the target is cGMP-specific 3',5'-cyclic phosphodiesterase (Homo sapiens, UniProt O76074).
In turn, `COc1ccc(C2=Nn3c(nnc3-c3ccccc3OC)SC2)cc1OC` showed a pIC50 below 4.30.

The target in a further test is cAMP and cAMP-inhibited cGMP 3',5'-cyclic phosphodiesterase 10A (Homo sapiens, UniProt Q9Y233). Description: Inhibition of PDE10A.
Chain of cAMP and cAMP-inhibited cGMP 3',5'-cyclic phosphodiesterase 10A (Q9Y233 whole entry): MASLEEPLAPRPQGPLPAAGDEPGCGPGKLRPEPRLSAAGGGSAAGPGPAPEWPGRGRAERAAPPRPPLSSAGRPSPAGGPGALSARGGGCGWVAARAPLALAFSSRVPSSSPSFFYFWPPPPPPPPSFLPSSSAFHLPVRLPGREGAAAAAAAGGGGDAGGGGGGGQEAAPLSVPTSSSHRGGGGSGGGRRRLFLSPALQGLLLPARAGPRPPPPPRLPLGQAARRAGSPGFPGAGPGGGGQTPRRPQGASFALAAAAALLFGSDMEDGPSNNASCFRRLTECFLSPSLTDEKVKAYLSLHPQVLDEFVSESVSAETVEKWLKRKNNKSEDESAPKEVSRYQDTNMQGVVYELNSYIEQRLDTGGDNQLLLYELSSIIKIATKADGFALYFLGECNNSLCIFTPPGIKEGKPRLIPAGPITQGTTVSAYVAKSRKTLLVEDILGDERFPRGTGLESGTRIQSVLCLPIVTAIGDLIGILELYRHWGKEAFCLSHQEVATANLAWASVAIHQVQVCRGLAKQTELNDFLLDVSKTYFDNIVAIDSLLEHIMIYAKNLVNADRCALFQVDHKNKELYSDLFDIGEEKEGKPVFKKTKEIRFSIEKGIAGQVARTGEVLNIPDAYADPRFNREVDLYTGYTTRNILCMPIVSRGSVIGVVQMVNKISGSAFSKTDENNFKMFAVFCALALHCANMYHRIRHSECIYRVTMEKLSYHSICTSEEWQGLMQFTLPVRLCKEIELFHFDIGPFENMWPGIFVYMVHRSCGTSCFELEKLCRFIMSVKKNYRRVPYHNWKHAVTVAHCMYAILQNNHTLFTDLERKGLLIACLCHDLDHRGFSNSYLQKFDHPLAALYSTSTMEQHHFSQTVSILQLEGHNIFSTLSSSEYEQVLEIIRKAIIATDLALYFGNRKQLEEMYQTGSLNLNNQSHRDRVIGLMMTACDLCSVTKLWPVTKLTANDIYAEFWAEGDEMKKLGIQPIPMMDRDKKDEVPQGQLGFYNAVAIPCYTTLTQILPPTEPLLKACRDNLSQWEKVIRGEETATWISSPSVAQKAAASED
As to `COc1ccc(C2=Nn3c(nnc3-c3ccccc3OC)SC2)cc1OC`, the pIC50 is below 4.30. As for `COc1ccc(C2CNC(=O)C2)cc1OC1CCCC1` (configuration not stated) [ROLIPRAM], the outcome was inactive.

Another test concerns the target 3',5'-cyclic-AMP phosphodiesterase 7B (Homo sapiens) (UniProt Q9NP56). The test can be described thus: Inhibition of PDE7B.
`COc1ccc(C2=Nn3c(nnc3-c3ccccc3OC)SC2)cc1OC`: the result was inactive.

Turning to `COc1ccc(C2CNC(=O)C2)cc1OC1CCCC1` (configuration not stated) [ROLIPRAM], the outcome was inactive.

The next test addresses Dual specificity calcium/calmodulin-dependent 3',5'-cyclic nucleotide phosphodiesterase 1A (Homo sapiens, UniProt P54750). The test can be described thus: Inhibition of PDE1A.
Take `COc1ccc(C2=Nn3c(nnc3-c3ccccc3OC)SC2)cc1OC`: the pIC50 is below 4.30. Regarding `COc1ccc(C2CNC(=O)C2)cc1OC1CCCC1` (configuration not stated) [ROLIPRAM], the pIC50 is below 4.30.

A further test addresses High affinity 3',5'-cyclic-AMP phosphodiesterase 7A (Homo sapiens) (UniProt Q13946). Description: Inhibition of PDE7A.
As for `COc1ccc(C2=Nn3c(nnc3-c3ccccc3OC)SC2)cc1OC`, the outcome was inactive. On the same count and under the same terms, the same measure for `COc1ccc(C2CNC(=O)C2)cc1OC1CCCC1` (configuration not stated) [ROLIPRAM]: “inactive”.
